In PMC5191920 (Biochimica et biophysica acta, 2016):
“Also recorded” adds a separate entry of the source. Ends that are not written are not given here.

Assays:
[1] = Circular dichroism spectroscopy; format: physicochemical; conditions: 37 °C; for helicity, with TFE: 20% trifluoroethanol
Method in brief: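 Peptides at 0.2 mg/mL (final) in 10 mM phosphate buffer, with or without 20% trifluoroethanol, held at 37 °C. Far-UV spectra recorded from 190 to 240 nm on a spectropolarimeter. Ellipticity in mdeg converted to mean residue ellipticity (deg cm² dmol⁻¹).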

isolated human LDL = experiment: Isothermal titration calorimetry, binding to LDL; conditions: for binding to LDL by ITC: isolated human LDL injected into peptide, PBS pH 7.4
Method in brief: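 Human LDL and HDL isolated by ultracentrifugation. Lipoprotein titrated into a cell holding peptide or buffer alone: one initial injection, then 35 injections spaced 180 s apart. Heat monitored throughout and thermograms integrated to isotherms.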

isolated human HDL = experiment: Isothermal titration calorimetry, binding to HDL; conditions: isolated human HDL injected into peptide, PBS pH 7.4
Method in brief: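 Human HDL isolated by ultracentrifugation. Lipoprotein titrated into cell holding peptide or buffer alone: one small initial injection, then 35 injections, 180 s apart, with heat monitored continuously. Thermograms integrated to binding isotherms.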

[2] = DMP cross-linking, SDS-PAGE; format: physicochemical; conditions: PBS, DMP:peptide 30:1, 2 h room temperature
Method in brief: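 Homo-bifunctional amine-reactive crosslinker dimethylpimelimidate reacted with peptide at 30:1 molar ratio (crosslinker:peptide) in PBS for 2 h at room temperature. Quenched with 1 M Tris. Products resolved by SDS-PAGE under reducing conditions and stained with Coomassie blue to visualise oligomeric species.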

[3] = tested on: apoB containing lipoproteins in human plasma; format: binding; conditions: FPLC separation, VLDL plus LDL
Method in brief: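 FITC-labelled peptide incubated with human plasma for 1 h at 37 °C. Separated on two Superose 6 columns in series in Tris buffer (10 mM Tris, 150 mM NaCl, 0.5 mM EDTA, 0.01% azide) at 0.5 mL/min, collecting 0.5 mL fractions. Enzymatic phospholipid assay located VLDL, LDL and HDL. Fluorescence read at ex 485 / em 535 nm. Each peak expressed as percent of total fluorescence.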

[4] = tested on: lipoproteins in human plasma; experiment: Exchangeability of LDL-bound peptide among lipoproteins; conditions: FITC labeled B38 on isolated LDL, then human plasma 1 h at 37 °C, FPLC
Method in brief: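 FITC-labelled peptide co-incubated with isolated human LDL for 1 h at 37 °C. LDL repurified by FPLC to remove unbound peptide, and LDL fractions pooled and concentrated. Peptide-loaded LDL then incubated with PBS or human plasma for 1 h at 37 °C. Transfer of fluorescent peptide to other lipoprotein classes measured.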

human ABCA1 = human ABCA1 (Homo sapiens, UniProt O95477); experiment: Cholesterol efflux, ABCA1 transfected BHK cells; format: cell-based; conditions: ABCA1 expressing BHK cells, 18 h
Method in brief: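 BHK cells stably expressing human ABCA1 labelled 18 h with [3H]cholesterol in DMEM plus 10% fetal calf serum. Cells were washed, then switched to serum-free DMEM with 0.1 mg/ml fatty acid-free BSA. Peptide over a concentration range, or PBS, added for 18 h. Media filtered, cells lysed in 0.1% SDS/0.1 N NaOH, both counted by liquid scintillation. Efflux = media counts/(media + cell counts) × 100.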

DMPC vesicle clearance = format: physicochemical; conditions: peptide 100 ng/ml, DMPC 1 mg/ml, PBS, 24 °C, 60 min, absorbance 432 nm
Method in brief: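 Multilamellar DMPC vesicles (1 mg/ml) made by resuspending dried lipid in PBS and vortexing for 5 min. Peptide added to 100 ng/ml final. Absorbance at 432 nm read every 5 s for 60 min at 24 °C with fast shaking to prevent settling. Turbidity compared with a PBS-only control.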

human red blood cells = experiment: Red blood cell lysis assay; format: cell-based; conditions: human RBCs, 0 – 100 µM, 2 h room temperature, 1% Triton X-100 = 100% lysis
Method in brief: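 Human erythrocytes washed 5 times in PBS with 5% glucose, pH 7.4. Incubated with peptide at 0–100 µM for 2 h at room temperature, then pelleted at 1000×g for 5 min. Supernatant absorbance read at 450 nm. 1% Triton X-100 served as the 100% lysis reference.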

BHK cells = experiment: Visual cytotoxicity during cholesterol efflux experiments; format: cell-based; conditions: during the cholesterol efflux experiments
cells = conditions: ref [48]; cited from earlier work
[5] = 0.2 mg/mL peptide, 10 mM phosphate buffer

Chain of human ABCA1 (O95477 whole entry): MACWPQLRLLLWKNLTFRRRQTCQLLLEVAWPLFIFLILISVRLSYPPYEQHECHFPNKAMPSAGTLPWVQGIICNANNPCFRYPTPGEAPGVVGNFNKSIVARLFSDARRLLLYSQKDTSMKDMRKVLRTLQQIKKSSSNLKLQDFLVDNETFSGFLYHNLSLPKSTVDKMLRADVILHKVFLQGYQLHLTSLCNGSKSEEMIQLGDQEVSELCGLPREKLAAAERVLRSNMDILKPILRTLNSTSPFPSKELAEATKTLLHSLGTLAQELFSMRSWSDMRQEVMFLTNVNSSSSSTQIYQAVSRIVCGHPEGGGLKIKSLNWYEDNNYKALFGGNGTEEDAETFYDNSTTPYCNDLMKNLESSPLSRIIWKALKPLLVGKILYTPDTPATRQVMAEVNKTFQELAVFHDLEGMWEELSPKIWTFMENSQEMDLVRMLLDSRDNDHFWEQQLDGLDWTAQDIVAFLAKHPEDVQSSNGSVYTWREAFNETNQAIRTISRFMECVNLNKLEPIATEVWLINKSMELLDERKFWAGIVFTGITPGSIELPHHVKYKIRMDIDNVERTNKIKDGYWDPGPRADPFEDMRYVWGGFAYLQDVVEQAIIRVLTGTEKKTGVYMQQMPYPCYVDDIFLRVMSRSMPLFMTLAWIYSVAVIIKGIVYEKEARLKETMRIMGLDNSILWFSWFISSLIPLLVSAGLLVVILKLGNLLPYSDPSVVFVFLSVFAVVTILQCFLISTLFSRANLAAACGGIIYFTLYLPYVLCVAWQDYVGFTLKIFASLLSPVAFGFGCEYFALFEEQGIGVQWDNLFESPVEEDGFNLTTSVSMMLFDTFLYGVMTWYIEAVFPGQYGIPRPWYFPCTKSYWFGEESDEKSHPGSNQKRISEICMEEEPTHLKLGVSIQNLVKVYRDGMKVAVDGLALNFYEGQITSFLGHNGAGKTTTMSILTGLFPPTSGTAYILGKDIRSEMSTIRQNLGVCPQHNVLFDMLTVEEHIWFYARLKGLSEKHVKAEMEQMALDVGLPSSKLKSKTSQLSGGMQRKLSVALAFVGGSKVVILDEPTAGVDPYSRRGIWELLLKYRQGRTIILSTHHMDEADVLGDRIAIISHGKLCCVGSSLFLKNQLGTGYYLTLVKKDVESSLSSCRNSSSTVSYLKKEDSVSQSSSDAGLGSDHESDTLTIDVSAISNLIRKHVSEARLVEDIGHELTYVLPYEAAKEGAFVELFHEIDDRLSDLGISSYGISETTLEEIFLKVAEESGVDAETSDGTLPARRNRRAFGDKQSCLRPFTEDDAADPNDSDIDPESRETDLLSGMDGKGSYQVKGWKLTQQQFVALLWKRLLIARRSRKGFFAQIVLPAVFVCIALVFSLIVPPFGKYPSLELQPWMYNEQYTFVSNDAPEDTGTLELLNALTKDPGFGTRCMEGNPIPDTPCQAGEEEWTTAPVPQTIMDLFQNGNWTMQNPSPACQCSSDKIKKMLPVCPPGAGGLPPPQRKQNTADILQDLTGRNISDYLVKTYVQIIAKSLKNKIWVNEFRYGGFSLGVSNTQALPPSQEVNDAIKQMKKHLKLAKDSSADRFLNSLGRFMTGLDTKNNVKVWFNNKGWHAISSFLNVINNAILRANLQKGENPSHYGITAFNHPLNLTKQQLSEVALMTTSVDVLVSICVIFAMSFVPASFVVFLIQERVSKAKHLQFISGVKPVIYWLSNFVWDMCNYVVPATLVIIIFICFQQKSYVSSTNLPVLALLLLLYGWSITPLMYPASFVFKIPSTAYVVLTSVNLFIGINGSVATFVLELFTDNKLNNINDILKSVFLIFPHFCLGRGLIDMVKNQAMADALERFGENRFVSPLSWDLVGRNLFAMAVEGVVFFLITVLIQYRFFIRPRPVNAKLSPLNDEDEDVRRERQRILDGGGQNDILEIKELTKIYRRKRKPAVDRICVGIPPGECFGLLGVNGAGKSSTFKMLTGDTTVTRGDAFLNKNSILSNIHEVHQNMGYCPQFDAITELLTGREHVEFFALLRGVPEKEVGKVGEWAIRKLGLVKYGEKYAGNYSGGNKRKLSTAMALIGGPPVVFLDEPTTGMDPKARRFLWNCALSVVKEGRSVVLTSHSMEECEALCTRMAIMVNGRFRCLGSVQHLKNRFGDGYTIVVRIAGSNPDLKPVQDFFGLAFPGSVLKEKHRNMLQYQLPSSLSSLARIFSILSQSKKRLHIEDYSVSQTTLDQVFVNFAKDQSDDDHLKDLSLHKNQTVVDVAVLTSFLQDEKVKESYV

EKLKAKLKEGGKATLELSPWQMSALVQVHASQPSSFHDFPDLGGEKLKAKLKE [B61]
helicity, with TFE [1, 5]: 60%
secondary structure by CD, aqueous solution ([1]; 10 mM phosphate buffer, no TFE): random coil structure

EKLKAKLKEGGLNIKRGIISALLVPPETEEAGGEKLKAKLKE [B04]
helicity, with TFE [1, 5]: 43%
secondary structure by CD, aqueous solution ([1]; 10 mM phosphate buffer, no TFE): random coil structure

EKLKAKLKEGGQELQRYLSLVGQVYSTLVTYISDWWTLGGEKLKAKLKE [B38]
helicity, with TFE [1, 5]: 59%
helicity, aqueous solution ([1]; 0.2 mg/mL peptide, 10 mM phosphate buffer, no TFE): 40.1%
secondary structure by CD, aqueous solution ([1]; 10 mM phosphate buffer, no TFE): α-helical secondary structure; also recorded: formed an α-helix in aqueous buffer
helicity, with POPC vesicles ([1]; POPC vesicles added (also printed POPS)): 42.4%
secondary structure by CD, with POPC vesicles ([1]; POPC vesicles added): slight increase in helicity
total binding energy for LDL relative to HDL (isolated human LDL; ITC, isolated human LDL vs. HDL): 2.7 times
lipoprotein binding of synthesized HCD peptides (isolated human LDL; ITC, lipoprotein class not specified): showed significant lipoprotein binding capacity
shape of ITC thermal energy curve (isolated human LDL; binding to lipoprotein particles): U-shaped curve
binding to LDL by ITC (isolated human LDL): high affinity binding to both isolated HDL and LDL; also recorded: only peptide with significant binding affinity for LDL
binding energy in buffer control (isolated human LDL; peptide in buffer control (no LDL)): lack of significant binding energy
binding to HDL by ITC (isolated human HDL): high affinity binding to both isolated HDL and LDL; also recorded: found to bind to high density lipoprotein (HDL) but with lower affinity than LDL
oligomeric forms in aqueous solution [2]: presence of B38 oligomers in aqueous solution
percent of peptide bound to apoB containing lipoproteins [3]: 17%
exchangeability between lipoproteins [4]: could exchange between lipoproteins; also recorded: exchangeable between lipoproteins
cholesterol efflux, ABCA1 cells (human ABCA1): capable of ABCA1-dependent cholesterol efflux from cells; also recorded: promotes ABCA1 specific cholesterol efflux
solubilization / clearance of DMPC vesicles (DMPC vesicle clearance): rapidly cleared the solution; also recorded: does not clear DMPC vesicles as rapidly
concentration above which a small amount of red cell lysis occurs (human red blood cells): above 30 uM
visual evidence of cytotoxicity (BHK cells): no visual evidence of cytotoxicity was observed

EKLKAKLKEGGEKLKAKLKE [FLANK]
helicity, with TFE [1, 5]: 38%
secondary structure by CD, aqueous solution ([1]; 10 mM phosphate buffer, no TFE): random coil structure
binding to LDL by ITC (isolated human LDL): did not appear to bind strongly to either lipoprotein
binding to HDL by ITC (isolated human HDL): did not appear to bind strongly to either lipoprotein
oligomeric forms in aqueous solution [2]: only found as monomer and dimer in aqueous solution
cholesterol efflux, ABCA1 cells (human ABCA1): ineffective in promoting cholesterol efflux
solubilization / clearance of DMPC vesicles (DMPC vesicle clearance): did not solubilize DMPC vesicles

apoB: large amphipathic protein, structural scaffold of several classes of lipoproteins
cholesterol efflux from cells (cells): does not promote cholesterol efflux from cells

EKLKAKLKEGGGLSDEAVTSLLPQLIEVSSPGGEKLKAKLKE [B07]
helicity, with TFE [1, 5]: 40%
secondary structure by CD, aqueous solution ([1]; 10 mM phosphate buffer, no TFE): random coil structure

DWLKAFYDKVAEKLKEAFPDWAKAAYDKAAEKAKEAA [5A, reference compound]
solubilization / clearance of DMPC vesicles (DMPC vesicle clearance): rapidly cleared the solution
